From PubChem
DAT uptake mod = modulates human dopamine transporter uptake under cocaine. Q01959. LLC-PK1 hDAT cells, [14C]-dopamine uptake with cocaine IC80; actives deviate in either direction. B-score at 10 µM. 110,000 tested, 1.3% active. AID 449768;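 active means Z score or B-score, a plate-position-corrected score, falls beyond the plate's 99.7% confidence bounds, in either direction; inactive means both scores lie inside the 99.7% bounds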;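 further: scored against the spread of the other compound wells on the same plate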
HEK293 NFkB inh = inhibitors of the PMA/ionomycin-induced NF-kB reporter in HEK293 cells; 62,000 tested, 0.21% active; AID 465; HEK-293 NF-kB luciferase reporter, luminescence; inhibition, % at 3 µM;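 active means inhibition above the mean of all tested compounds plus 3 SD, cut at about 40% in these data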;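 further: 0% = stimulated DMSO wells and 100% = 10 µM reference inhibitor 5653914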
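System – HEK-293 cells with stable firefly luciferase reporter driven by four HIV NF-kB elements · Doses – one dose, 3 µM · Schedule – 1 h compound pre-incubation, 16 h PMA/ionomycin at 37 °C · Technique – luminescence from luciferase substrate reagent · Measure – percent inhibition normalized per plate to DMSO and reference-inhibitor controls · Replicates – tested once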
M1 antagonist = M1 muscarinic receptor (rat) antagonism. P08482. CHO-M1 cells, Fluo-4 calcium, ACh EC80 antagonist mode; stronger effect = lower value. B-score at 10 µM. 64,000 tested, 3.4% active;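 active means calcium fluorescence response, raw or row-and-column corrected B-score, differing from the plate sample mean either way at a set confidence level, mostly lower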
Jurkat viability = cytotoxicity toward Jurkat cells. inhibition, % at 4 µM. Jurkat E6.1 viability, ATP luminescence, 48 h. 56,000 tested, 1.2% active;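 active means inhibition above the mean inhibition of all tested compounds plus 3 SD, cut at about 28% in these data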
M1 ag = activates the M1 muscarinic receptor | CHO-M1 cells, Fluo-4 calcium fluorescence, agonist mode; stronger effect = higher value | B-score at 10 µM | 64,000 tested, 3% active | AID 626;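 active means fluorescence rise, raw or as B-score row- and column-corrected plate score, outside the 99.7% band of its plate's samples, either direction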
D1 allo mod = D1 dopamine receptor (human) allosteric modulation. P21728. HEK293 D1, CRE-luciferase, dopamine EC30 potentiation; actives deviate in either direction. B-score at 10 µM. 58,000 tested, 5.9% active. AID 641;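 active means luminescence count or its row- and column-corrected plate score outside the 99.7% band of the plate's sample wells, on either side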
Target sequence (P21728 whole entry, looked up): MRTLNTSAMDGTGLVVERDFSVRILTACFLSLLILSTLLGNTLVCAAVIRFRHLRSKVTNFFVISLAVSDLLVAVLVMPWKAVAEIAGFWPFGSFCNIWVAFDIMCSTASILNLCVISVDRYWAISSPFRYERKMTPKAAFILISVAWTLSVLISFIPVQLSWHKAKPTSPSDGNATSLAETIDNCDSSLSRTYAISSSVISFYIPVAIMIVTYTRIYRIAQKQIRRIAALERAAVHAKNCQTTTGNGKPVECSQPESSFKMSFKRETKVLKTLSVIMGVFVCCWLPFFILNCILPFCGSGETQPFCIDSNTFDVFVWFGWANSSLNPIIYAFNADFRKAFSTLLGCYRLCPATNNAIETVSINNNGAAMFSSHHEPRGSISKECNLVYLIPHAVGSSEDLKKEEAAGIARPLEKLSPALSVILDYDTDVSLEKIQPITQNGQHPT
M1 antag confirm = M1 muscarinic receptor (rat) antagonism, confirmed; CHO-M1 cells, Fluo-4 calcium, ACh EC80 antagonism; stronger effect = lower value; shares compounds with M1 antagonist; 1,700 tested, 43% active; calcium response (max-min fluorescence) at 10 µM;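 active means calcium response below the same-plate mean of wells given acetylcholine alone at its 80%-effect dose, minus 3 SD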;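 further: raw fluorescence intensity difference in arbitrary instrument units and not normalized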
mGluR4 antag = selectivity test for M1 antagonists: human mGluR4 receptor | shares compounds with M1 antagonist | CHO-mGluR4 calcium flux, Fluo-4 fluorescence, glutamate EC80; stronger effect = lower value | fluorescence response (max-min) at 10 µM | 1,700 tested, 0.9% active | AID 678;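 active means fluorescence response below the plate's average for near-maximal glutamate wells, less 3 SD of those wells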;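 further: raw unnormalized fluorescence span taken in the window right after glutamate addition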
* hit, by the source's call; . = no result given. Hits are enriched below; roughly 7.6% of the tested compounds scored in any of these assays.

SMILES	DAT uptake mod	HEK293 NFkB inh	M1 antagonist	Jurkat viability	M1 ag	D1 allo mod	M1 antag confirm	mGluR4 antag
COC(=O)c1[nH]c2ccc(Br)cc2c1NC(=O)CN1CCN(C2CCCCC2)CC1	2.9*	7	-7.5*	3	0.6	0.11	324*	256
CCCn1c(=NC(=O)c2ccc3c(c2)OCO3)c(C#N)cc2c(=O)n3cccc(C)c3nc21	.	5	0.17	-10	-1	1.1	.	.
CCCC(O)(CCN1CCOCC1)c1ccc(Br)cc1 (stereo not drawn)	0.011	-12	-3.6*	6	-0.35	-0.53	283*	243
Cc1cc(C(F)F)n2ncc(C(=O)N3CCC(C(N)=O)CC3)c2n1	-0.83	.	.	.	.	.	.	.
COc1ccc(CCNC(=O)CSc2nnc(-c3ccc(F)cc3)o2)cc1OC	0.52	13	-0.0069	14	0.84	1.3	.	.
O=C1OCCN1C(=O)[C@H]1[C@H](c2ccc(F)cc2)C(c2ccc(F)cc2)=NN1c1ccc(Br)cc1	-0.46	.	.	.	.	.	.	.
CCCNC(=O)c1c(N)n(-c2cccc(OC)c2)c2nc3ccccc3nc12	0.17	17	-0.13	-8	-0.85	0.75	.	.
COc1cc(NC(=O)c2ccco2)c(OC)cc1NC(=O)Nc1ccccc1Cl	-0.092	9	0.31	-5	-0.44	-0.47	.	.
Cc1sc2nc(CN3CCCC3)nc(N3CCN(S(=O)(=O)c4cccs4)CC3)c2c1C	1.6	3	-3.9*	.	-0.21	.	410*	217
COc1ccc(NC(=O)C2CCCCN2CC(=O)OCc2ccccc2)cc1OC (stereo not drawn)	0.25	7	-2.7*	-5	-1	0.072	610	210
Cc1nc2nc(SCC(=O)N3CCOCC3)nn2c(C)c1Cc1c(F)cccc1Cl	0.62	5	0	.	-0.68	-0.63	.	.
COc1ccc(S(=O)(=O)N(CC(=O)O)Cc2ccccc2)cc1OC	0.36	10	-18*	1	-1.4	-0.023	643	197
COc1ccc(CCNC(=O)CN(c2ccccc2OC)S(C)(=O)=O)cc1	0.7	8	1	1	-0.67	0.63	.	.
Cn1c(=O)oc2cc(S(=O)(=O)NCCN3CCCCCC3)ccc21	-0.41	16	-0.62	-2	-0.43	.	.	.
CCC/C=C(\CCC)C(NC(=O)c1ccc(C(F)(F)F)cc1)c1ccccc1 (stereo not drawn)	-1.1	.	.	.	.	.	.	.
Cc1cc2nc(C)n(CCCNC(=O)Nc3ccc(C#N)cc3)c2cc1C	1.3	8	-10*	10	-0.79	-1.5	135*	210
CCOC(=O)c1c(NC(=O)CSc2nc3cccnc3n2C)sc(C(C)=O)c1C	-0.066	15	-0.21	14	0.53	.	.	.
CC1(C)CC(=O)CC(=NCC(=O)O)C1	0.033	17	-2.6*	-1	0.54	0.02	665	268
Cc1ccc(C(=O)NCCSc2ccc(Cl)cc2)cc1[N+](=O)[O-]	0.058	.	.	.	.	.	.	.
O=C(COC(=O)c1ccccc1C(=O)N1CCN(c2ccc(F)cc2)CC1)NCc1ccccc1	1.5	.	.	.	.	.	.	.
N#Cc1ccc(-c2ccc3c(c2)OCO3)nc1SCC(=O)OCc1ccccc1	-1.5	.	.	.	.	.	.	.
Oc1ccccc1-c1nc(NCCN2CCOCC2)c2ccccc2n1	-0.4	.	-2.8*	.	6.9	.	614	157
CCn1c(SCC(=O)N/N=C/C=C\c2ccccc2[N+](=O)[O-])nnc1-c1ccccc1	0.88	.	.	.	.	.	.	.
Cc1cccc(NC(=O)c2ccccn2)c1C	0.7	-3	-1.9*	0	0.83	-0.69	658	256
COc1ccc(-c2cc(C(F)(F)F)nc(SCCC(=O)N3CCN4CCCC4C3)n2)cc1 (stereo not drawn)	-0.76	6	-3.4*	1	0.066	-0.53	310*	248
CCOC(=O)Cc1cc(=O)n2[nH]c(C)c(C#N)c2n1	-0.051	.	.	.	.	.	.	.
Cn1c(CCCNC(=O)c2cccs2)nc2ccccc21	-0.92	0	0.015	-2	-0.24	-2.2	.	.
C=CCOC(=O)COc1ccc2c(C)c(C)c(=O)oc2c1	-0.5	13	-2.6*	-6	-0.012	0.94	704	197
